What was measured:
[1] = Prodrug conversion assessed as release dozax at 50 uM at pH 7.4 in PBS buffer in presence of human plasmin after 2 hrs by RP-HPLC; format: ADME; details: pH 7.4, 2 h
Summary of the method: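 50 µM prodrug with 1.2 µg/mL human plasmin in PBS pH 7.4 at 37 °C. Samples taken over time, ethanol-quenched, analysed by RP-HPLC at 480 nm for prodrug and dox; repeated runs fit to single-exponential association model.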

MCF7 [2] = assay: Cytotoxicity against human MCF7 cells incubated for 24 hrs measured after 5 days in presence of complete protease inhibitor cocktail; format: functional, cell-based
Summary of the method: (§1)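 Cells seeded 1000/well, adhered overnight, then serum-free medium with or without plasmin, trypsin, cathepsin B or papain (0.2 U/well), aprotinin (5 µM) or protease inhibitor cocktail (1X). Prodrug 2000–1 nM final, 24 h; then complete medium up to 5 days or control 80% confluence. Formalin fixed, crystal violet, A582; % of control fit to variable-slope sigmoid for IC50.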

MIA PaCa-2 [3] = assay: Cytotoxicity against human MIAPaCa2 cells incubated for 24 hrs measured after 5 days in presence of 0.2 U papain; format: functional, cell-based; summary of the method: as §1
Papain (Carica papaya) = biological target: T1, Papain (Carica papaya) (UniProt P00784); assay: Activity of papaya papain assessed as compound hydrolysis measuring enzyme specific activity at 50 uM at pH 6.5 in PBS buffer containing 10 mM N-acetylcysteine by RP-HPLC
T1 sequence (whole entry): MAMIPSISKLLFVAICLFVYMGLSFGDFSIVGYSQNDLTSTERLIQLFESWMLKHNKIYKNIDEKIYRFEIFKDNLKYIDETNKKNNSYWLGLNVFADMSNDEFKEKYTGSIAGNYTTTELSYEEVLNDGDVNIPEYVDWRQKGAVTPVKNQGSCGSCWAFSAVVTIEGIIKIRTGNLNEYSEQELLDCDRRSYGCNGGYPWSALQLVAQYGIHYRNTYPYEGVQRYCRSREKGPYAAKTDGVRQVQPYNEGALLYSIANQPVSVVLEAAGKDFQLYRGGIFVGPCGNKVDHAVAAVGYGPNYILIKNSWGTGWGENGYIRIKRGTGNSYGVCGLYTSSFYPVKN
Summary of the method: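 50 µM prodrug incubated at 37 °C with enzyme: trypsin in PBS; papain diluted two-fold in PBS-NAC (PBS + 10 mM N-acetylcysteine), reacted in PBS-NAC pH 6.5. Aliquots quenched in equal volume ethanol, −20 °C ≥2 h, centrifuged; supernatant RP-HPLC at 480 nm for substrate loss and dox gain. Slope of linear fit gives activity; 1 U = 1 µM prodrug hydrolysed per min.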

MIA PaCa-2 [4] = assay: Cytotoxicity against human MIAPaCa2 cells incubated for 24 hrs measured after 5 days in presence of 0.2 U trypsin; format: functional, cell-based; summary of the method: as §1
MIA PaCa-2 [5] = assay: Cytotoxicity against human MIAPaCa2 cells incubated for 24 hrs measured after 5 days in presence of 0.2 U plasmin; format: functional, cell-based; summary of the method: as §1
[6] = biological target: Cathepsin B (Homo sapiens) (UniProt P07858); assay: Activity of human cathepsin B assessed as enzyme catalytic efficiency for compound hydrolysis at 50 uM at pH 6.5 in PBS buffer containing 10 mM N-acetylcysteine by RP-HPLC
Summary of the method: (§2)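 Michaelis-Menten kinetics, substrate 10–400 µM at 37 °C. Plasmin: 0.2 U, PBS pH 7.4, 4 min. Cathepsin B: 0.08 U, PBS-NAC pH 6.5, 20 min. Quenched with equal volume ethanol, −20 °C ≥2 h, centrifuged, supernatant RP-HPLC at 480 nm. Rates (µM/min) fit by non-linear least squares; triplicates.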

SHP77 [7] = assay: Cytotoxicity against doxorubicin-resistant human SHP77 cells incubated for 24 hrs measured after 5 days in presence of 0.2 U human plasmin; format: functional, cell-based; summary of the method: as §1
[8] = Cytotoxicity against human L3.3 cells incubated for 24 hrs measured after 5 day; format: functional, cell-based; summary of the method: as §1
Homo sapiens = organism: Homo sapiens; assay: Selectivity ratio of catalytic efficiency of human plasmin to catalytic efficiency of human cathepsin B
Summary of the method: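 Michaelis–Menten kinetics with human enzymes and substrate at 10–400 µM, 37 °C. Plasmin: 0.2 U in PBS pH 7.4 for 4 min. Cathepsin B: 0.08 U in PBS with 10 mM N-acetylcysteine, pH 6.5, for 20 min. Quenched with ethanol, held at −20 °C ≥2 h, centrifuged. Dox release read by RP-HPLC at 480 nm. Rates (µM/min) fit by non-linear least squares; triplicate.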

[9] = Cytotoxicity against human L3.3 cells incubated for 24 hrs measured after 5 days in presence of 0.2 U human plasmin; format: functional, cell-based; summary of the method: as §1
MIA PaCa-2 [10] = assay: Drug uptake in human MIAPaCa2 cells increase in compound uptake-induced anthracycline fluorescence in presence of plasmin at 0.5 uM after 4 to 5 hrs by flow cytometry relative to untreated control; format: ADME, cell-based; details: mia paca-2, 0.5 µM
Summary of the method: (§3)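 MCF-7 or MiaPaCa-2 plated 250,000/well, adhered overnight, switched to serum-free medium with 0.5 µM prodrug alone or plus 0.2 U human plasmin (final) for up to 5 h. Trypsinised cells read by flow cytometry (FL3) for anthracycline fluorescence; mean values expressed as fold over untreated cells.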

MCF7 [11] = assay: Drug uptake in human MCF7 cells increase in compound uptake-induced anthracycline fluorescence in absence of plasmin at 0.5 uM up to 5 hrs by flow cytometry relative to untreated control; format: ADME, cell-based; details: mcf7, 5 h; summary of the method: as §3
MIA PaCa-2 [12] = assay: Drug uptake in human MIAPaCa2 cells increase in compound uptake-induced anthracycline fluorescence in absence of plasmin at 0.5 uM up to 5 hrs by flow cytometry relative to untreated control; format: ADME, cell-based; details: mia paca-2, 5 h; summary of the method: as §3
SHP77 [13] = assay: Cytotoxicity against human doxorubicin-resistant SHP77 cells incubated for 24 hrs measured after 5 days; format: functional, cell-based; summary of the method: as §1
MCF7 [14] = assay: Drug uptake in human MCF7 cells increase in compound uptake-induced anthracycline fluorescence in presence of plasmin at 0.5 uM after 4 to 5 hrs by flow cytometry relative to untreated control; format: ADME, cell-based; details: mcf7, 0.5 µM; summary of the method: as §3
MCF7 [15] = assay: Cytotoxicity against human MCF7 cells incubated for 24 hrs measured after 5 days; format: functional, cell-based; summary of the method: as §1
BXPC-3 = assay: Cytotoxicity against human BxPC3 cells incubated for 24 hrs measured after 5 days; format: functional, cell-based; summary of the method: as §1
[16] = Cytotoxicity against human L3.6PL cells incubated for 24 hrs measured after 5 days in presence of 0.2 U human plasmin; format: functional, cell-based; summary of the method: as §1
[17] = Cytotoxicity against human L3.5 cells incubated for 24 hrs measured after 5 day; format: functional, cell-based; summary of the method: as §1
[18] = Cytotoxicity against human L3.5.cells incubated for 24 hrs measured after 5 days in presence of 0.2 U human plasmin; format: functional, cell-based; summary of the method: as §1
MCF7 [19] = assay: Cytotoxicity against human MCF7 cells incubated for 24 hrs measured after 5 days in presence of 0.2 U plasmin; format: functional, cell-based; summary of the method: as §1
[20] = Prodrug conversion assessed as release dozax at 50 uM at pH 7.4 in PBS buffer in absence of human plasmin after 24 hrs by RP-HPLC; format: ADME; details: pH 7.4, 24 h
Summary of the method: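 Enzyme-free control: 50 µM prodrug in PBS at 37 °C over 24 h, RP-HPLC monitoring dox at 480 nm.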

MCF7 [21] = assay: Cytotoxicity against human MCF7 cells incubated for 24 hrs measured after 5 days in presence of 5 uM aprotinin; format: functional, cell-based; summary of the method: as §1
[22] = biological target: Plasminogen (Homo sapiens) (UniProt P00747); assay: Activity of human plasmin assessed as enzyme catalytic efficiency for compound hydrolysis at 50 uM at pH 7.4 in PBS buffer by RP-HPLC; summary of the method: as §2
Sequence of Plasminogen (Homo sapiens) (P00747 97-580 limits assumed): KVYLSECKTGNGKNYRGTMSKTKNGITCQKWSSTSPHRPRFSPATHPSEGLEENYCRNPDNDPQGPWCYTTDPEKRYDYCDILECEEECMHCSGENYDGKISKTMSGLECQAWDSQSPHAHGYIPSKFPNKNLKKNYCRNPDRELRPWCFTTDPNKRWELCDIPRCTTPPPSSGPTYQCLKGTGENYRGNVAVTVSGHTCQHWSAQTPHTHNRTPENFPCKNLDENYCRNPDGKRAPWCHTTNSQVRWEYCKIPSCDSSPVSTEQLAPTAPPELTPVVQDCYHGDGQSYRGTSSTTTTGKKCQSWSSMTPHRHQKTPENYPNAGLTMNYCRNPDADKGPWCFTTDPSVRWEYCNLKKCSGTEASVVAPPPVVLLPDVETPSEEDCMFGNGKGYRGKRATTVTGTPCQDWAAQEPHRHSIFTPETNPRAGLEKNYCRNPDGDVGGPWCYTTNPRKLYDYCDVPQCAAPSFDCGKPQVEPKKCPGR
Sequence of Plasminogen (Homo sapiens) (P00747 581-810 limits assumed): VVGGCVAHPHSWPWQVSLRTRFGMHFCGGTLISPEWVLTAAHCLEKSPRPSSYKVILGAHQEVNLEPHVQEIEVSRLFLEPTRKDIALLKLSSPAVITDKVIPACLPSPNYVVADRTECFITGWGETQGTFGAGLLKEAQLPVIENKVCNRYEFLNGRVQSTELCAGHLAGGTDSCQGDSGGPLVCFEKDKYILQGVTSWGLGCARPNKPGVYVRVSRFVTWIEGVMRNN

HEK-293T = assay: Cytotoxicity against human HEK293T cells incubated for 24 hrs measured after 5 day; format: cell-based; summary of the method: as §1

Structure (SMILES): COc1cccc2c1C(=O)c1c(O)c3c(c(O)c1C2=O)C[C@@](O)(C(=O)CO)C[C@@H]3O[C@H]1C[C@H]2[C@H](OCN2C(=O)OCc2ccc(NC(=O)[C@H](CCCCN)NC(=O)[C@H](Cc3ccccc3)NC(=O)[C@@H](C)NC(=O)CNC(C)=O)cc2)[C@H](C)O1.O=P(O)(O)O
- Drug metabolism [1]: Active
- IC50 (MCF7 [2]): 251 nM
- IC50 (MIA PaCa-2 [3]): 69.2 nM
- Activity (Papain (Carica papaya)): 890 U/mg
- IC50 (MIA PaCa-2 [4]): 26.3 nM
- IC50 (MIA PaCa-2 [5]): 23.4 nM
- Activity [6]: 4.59 ×10³ /M/s
- IC50 (SHP77 [7]): 29.5 nM
- IC50 [8]: 251 nM
- Ratio (Homo sapiens): > 3
- IC50 [9]: 3.98 nM
- fold change (FC) (MIA PaCa-2 [10]): 7
- fold change (FC) (MCF7 [11]): 2
- fold change (FC) (MIA PaCa-2 [12]): 2
- IC50 (SHP77 [13]): 1580 nM
- fold change (FC) (MCF7 [14]): 7
- IC50 (MCF7 [15]): 200 nM
- IC50 (BXPC-3): 1000 nM
- IC50 [16]: 3.16 nM
- IC50 [17]: 224 nM
- IC50 [18]: 2.63 nM
- IC50 (MCF7 [19]): 26.9 nM
- Stability [20]: Stable
- IC50 (MCF7 [21]): 295 nM
- Activity [22]: 1.43 ×10⁴ /M/s
- IC50 (HEK-293T): 200 nM

Reference: ChEMBL document CHEMBL2169769, “Synthesis and biological characterization of protease-activated prodrugs of doxazolidine” (J Med Chem, 2012)
